Measurements reported in ChEMBL document CHEMBL2346644, “Anti-HBV active constituents from Piper longum” (Bioorg Med Chem Lett, 2013).

Assays:
[1] = Selectivity index, ratio of CC50 for human HepG2(2.2.15) cells to IC50 for Hepatitis B virus-infected human HepG2(2.2.15) cells assessed as inhibition of HBeAg secretion; assay type: functional
How it was run: (§1)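 SI was calculated as CC50/IC50 from Hep G2.2.15 cytotoxicity and from inhibition of HBeAg or HBsAg secretion. The underlying values are means of two independent experiments.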

Hepatitis B virus [2] = assay: Antiviral activity against Hepatitis B virus-infected human HepG2(2.2.15) cells assessed as inhibition of HBeAg secretion; assay type: functional, organism-based
How it was run: (§2)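 Secretion of HBsAg and HBeAg by the HBV-producing Hep G2.2.15 line was measured after compound treatment. IC50 is the concentration giving 50% inhibition of antigen secretion. Lamivudine (3TC) served as the positive control. Values are the mean of two independent experiments.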

[3] = Selectivity index, ratio of CC50 for human HepG2(2.2.15) cells to IC50 for Hepatitis B virus-infected human HepG2(2.2.15) cells assessed as inhibition of HBsAg secretion; assay type: functional; how it was run: as §1
Hepatitis B virus [4] = assay: Antiviral activity against Hepatitis B virus-infected human HepG2(2.2.15) cells assessed as inhibition of HBsAg secretion; assay type: functional, organism-based; how it was run: as §2
[5] = Cytotoxicity against human HepG2(2.2.15) cells; assay type: cell-based
How it was run: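 The CC50, the concentration causing 50% cytotoxicity, was determined in Hep G2.2.15 cells. Values are the mean of two independent experiments.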

Row | SMILES | IC50 (Hepatitis B virus [2]) | IC50 (Hepatitis B virus [4]) | Ratio CC50/IC50 [1] | Ratio CC50/IC50 [3] | CC50 [5]
1 | Nc1ccn([C@@H]2CS[C@H](CO)O2)c(=O)n1 [LAMIVUDINE] | 30400 µM | 28800 µM | 1 | 1.1 | –
2 | COc1cc(CC/C=C/C(=O)N2CCCCC2)ccc1O | > 2700 µM | 2700 µM | – | – | > 2700 µM
3 | O=C1C=CCCN1 [5,6-DIHYDRO-2(1H)-PYRIDINONE] | > 14000 µM | > 14000 µM | – | – | 9900 µM
4 | CC(C)CNC(=O)/C=C/C=C/CCCCCC/C=C/c1ccc2c(c1)OCO2 [GUINEENSINE] | < 50 µM | < 50 µM | >3 | >3 | 150 µM
5 | CC(CC(=O)O)(CC(=O)O)OC[C@H]1O[C@@H](OC/C=C/c2ccccc2)[C@H](O)[C@@H](O)[C@@H]1O [LONGUMOSIDE B] | > 3750 µM | > 3750 µM | – | – | > 3750 µM
6 | CC(C)CNC(=O)/C=C/C=C/c1ccc2c(c1)OCO2 [PIPERLONGUMININE] | > 4510 µM | > 4510 µM | – | – | 320 µM

Further lines, with some results ahead:

Row | IC50 (Hepatitis B virus [2]) | IC50 (Hepatitis B virus [4]) | SMILES | Ratio CC50/IC50 [1] | Ratio CC50/IC50 [3] | CC50 [5]
7 | > 1220 µM | > 1220 µM | O=C1NCC[C@H](O)[C@H]1O | – | – | > 1220 µM
8 | 1070 µM | 580 µM | CCCCCCCCCCCCCCC/C=C/C=C/C(=O)NCC(C)C | 1.5 | 2.7 | 1580 µM
9 | 160 µM | 130 µM | O=C(/C=C/CCCC[C@H](O)[C@H](O)c1ccc2c(c1)OCO2)N1CCCCC1 (relative stereo) | 2 | 2.5 | 320 µM
10 | 140 µM | 150 µM | O=C(/C=C/C=C/c1ccc2c(c1)OCO2)N1CCCCC1 [PIPERINE] | 16.8 | 15.7 | 2350 µM
11 | 110 µM | 110 µM | O=C(/C=C/CCCC[C@@H](O)[C@H](O)c1ccc2c(c1)OCO2)N1CCCCC1 (relative stereo) | 1.9 | 1.9 | 210 µM
